# pEC50, pIC50, pKi: −log10 of the molar value.
# Assays:
# [1] = system: Aorta; experiment: Relaxant activity in potassium depolarized guinea pig aortic strips assessed as inhibition of calcium-induced contraction at 10^-6 M relative to control; format: functional, Cavia porcellus; parameters: scale not given: the % may be the effect or the level left
# Outline: (§1)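 Guinea pig aortic strips and ileum longitudinal smooth muscle were depolarized with 80 mM K⁺. Calcium-induced contraction was measured with cumulative compound addition, and inhibition was expressed as percent change from control (n = 6−7). Differences from control at each concentration were tested by Student's t-test, P < 0.05, and data are mean SEM.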
# [2] = system: Ileum; experiment: Relaxant activity in potassium depolarized guinea pig ileum longitudinal smooth muscle assessed as inhibition of calcium-induced contraction at 5x10'-9 M relative to control; format: functional, Cavia porcellus; parameters: scale not given: the % may be the effect or the level left; outline: as §1
# [3] = Negative chronotropic activity in guinea pig right atrium assessed as decrease in atrial rate; format: functional, tissue-based; settings: Cavia porcellus, Cardiac atrium
# Outline: (§2)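 Isolated guinea pig atria are used, with left atria driven at 1 Hz. Compounds are added cumulatively. EC50 is derived from log concentration−response curves by Litchfield–Wilcoxon probit analysis, n = 6−7. EC50 is not calculated when the maximal effect is below 50%.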
# [4] = Displacement of [3H]-PN200-110 from L-type calcium channel in Hartley guinea pig ventricular membrane […] after 90 mins; parameters: species or system Cavia porcellus
# [5] = Displacement of [3H]-PN200-110 from voltage-gated calcium channel subunit alpha Cav1.2a (unknown origin) expressed in HEK293 cells after 90 mins by liquid scintillation counting analysis; format: cell-based, Homo sapiens
# Outline: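 Intact HEK-293 cells stably transfected with a rabbit Cav1.2a (α1c-a) plasmid are used. They are incubated with 0.5 nM (+)-[5-methyl-3H]PN200-110 plus competitor at 0.001−100 μM, from 10⁻² M DMSO stocks diluted in buffer. IC50 values are given as mean ± SEM.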
# [6] = Negative chronotropic activity in guinea pig right atrium assessed as decrease in atrial rate at 10^-7 M relative to control; format: functional, Cavia porcellus, Cardiac atrium; parameters: scale not given: the % may be the effect or the level left
# Outline: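 Spontaneously beating isolated guinea pig right atrium. Compounds added cumulatively. The decrease in atrial rate is expressed as percent change from control. At each concentration, the difference from control was tested by Student's t-test, with significance at P<0.05. Data are given as mean SEM.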
# [7] = species on record: Cavia porcellus; experiment: Displacement of [3H]-PN200-110 from L-type calcium channel in Hartley guinea pig ventricular membrane […] after 90 mins relative to control
# [8] = system: HEK293; experiment: Displacement of [3H]-PN200-110 from voltage-gated calcium channel subunit alpha Cav1.2a (unknown origin) expressed in HEK293 cells at 100 uM after 90 mins by liquid scintillation counting analysis relative to control; format: cell-based; settings: Homo sapiens
# [9] = Negative inotropic activity in guinea pig left atrium assessed as decrease in developed tension at 10^-5 M relative to control; format: functional, Cavia porcellus, Cardiac atrium; parameters: scale not given: the % may be the effect or the level left
# [10] = Negative inotropic activity in guinea pig left atrium assessed as decrease in developed tension; format: functional, tissue-based; settings: Cavia porcellus, Cardiac atrium; outline: as §2
# [11] = species on record: Rattus norvegicus; experiment: Displacement of [3H]-PN200-110 from L-type calcium channel dihydropyridine binding site in Wistar rat cortex homogenate at 100 uM after 60 mins by liquid scintillation spectometric analysis relative to control; format: tissue-based
# Outline: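 Binding on rat cortex homogenate using (+)-[5-methyl-3H]PN200-110. The read-out is percent of maximal radioligand displacement at 100 μM test compound. Compounds are made up as 10⁻² M DMSO stocks and diluted in buffer. Values are from 3−5 separate experiments done in triplicate.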
# [12] = species on record: Cavia porcellus; experiment: Displacement of [3H]-PN200-110 from L-type calcium channel in Hartley guinea pig atrial membrane at 100 uM after 90 mins relative to control; format: cell membranes; settings: Cardiac atrium
# [13] = Displacement of [3H]-PN200-110 from L-type calcium channel in Hartley guinea pig atrial membrane after 90 mins; format: cell membranes, Cavia porcellus, Cardiac atrium
# Outline: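 Guinea pig atrial membranes are labelled at the 1,4-DHP site with (+)-[5-methyl-3H]PN200-110 at 0.5 nM. Competitor is added over 0.001−100 μM from 10⁻² M DMSO stocks diluted in buffer. Results are given as IC50 and Ki, mean ± SEM. Student's t-test is applied with P<0.001.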
# [14] = Displacement of [3H]-PN200-110 from L-type calcium channel dihydropyridine binding site in Wistar rat cortex homogenate after 60 mins by liquid scintillation spectometric analysis; format: tissue-based
# Outline: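 Competition binding on rat cortex homogenate with (+)-[5-methyl-3H]PN200-110. Compounds are dissolved in DMSO as 10⁻² M stocks and diluted in buffer. Six displacer concentrations are tested, each in triplicate. IC50 is obtained by −log probit analysis and Ki by the Prusoff method. Values are mean ± SEM of 3−5 separate experiments done in triplicate.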
# [15] = Negative chronotropic activity in guinea pig right atrium assessed as decrease in atrial rate at 5x10'-6 M relative to control; format: functional, Cavia porcellus, Cardiac atrium; parameters: scale not given: the % may be the effect or the level left
# [16] = Negative inotropic activity in guinea pig left atrium assessed as decrease in developed tension at 10^-4 M relative to control; format: functional, Cavia porcellus, Cardiac atrium; parameters: scale not given: the % may be the effect or the level left
# [17] = system: Ileum; experiment: Relaxant activity in potassium depolarized guinea pig ileum longitudinal smooth muscle assessed as inhibition of calcium-induced contraction at 5x10'-7 M relative to control; format: functional, Cavia porcellus; parameters: scale not given: the % may be the effect or the level left
# [18] = system: Ileum; experiment: Relaxant activity in potassium depolarized guinea pig ileum longitudinal smooth muscle assessed as inhibition of calcium-induced contraction; format: functional, tissue-based; settings: Cavia porcellus
# Outline: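 K⁺-depolarized (80 mM) guinea pig ileum longitudinal smooth muscle is used. Calcium-induced contraction is measured with cumulative compound addition.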
# [19] = system: Aorta; experiment: Relaxant activity in potassium depolarized guinea pig aortic strips assessed as inhibition of calcium-induced contraction at 10^-5 M relative to control; format: functional, Cavia porcellus; parameters: scale not given: the % may be the effect or the level left
# [20] = Negative chronotropic activity in guinea pig right atrium assessed as decrease in atrial rate at 10^-4 M relative to control; format: functional, Cavia porcellus, Cardiac atrium; parameters: scale not given: the % may be the effect or the level left
# Outline: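 The read-out is decrease in rate of spontaneously beating isolated guinea pig right atrium at 10⁻⁴ M. It is expressed as percent change from control, n = 7−8.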
# [21] = Negative inotropic activity in guinea pig right atrium assessed as decrease in developed tension at 10^-5 M relative to control; format: functional, Cavia porcellus, Cardiac atrium; parameters: scale not given: the % may be the effect or the level left
# Outline: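 The read-out is decrease in developed tension of spontaneously beating isolated guinea pig right atrium at 10⁻⁵ M. It is expressed as percent change from control, n = 7−8.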
# [22] = system: Ileum; experiment: Relaxant activity in potassium depolarized guinea pig ileum longitudinal smooth muscle assessed as inhibition of calcium-induced contraction at 10^-5 M relative to control; format: functional, Cavia porcellus; parameters: scale not given: the % may be the effect or the level left
# Outline: (§3)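 Guinea pig aortic strips and ileum longitudinal smooth muscle are depolarized with 80 mM K⁺. The read-out is percent inhibition of calcium-induced contraction. Aorta is tested at 10⁻⁴ M and ileum at 10⁻⁵ M.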
# [23] = system: Aorta; experiment: Relaxant activity in potassium depolarized guinea pig aortic strips assessed as inhibition of calcium-induced contraction at 10^-4 M relative to control; format: functional, Cavia porcellus; parameters: scale not given: the % may be the effect or the level left; outline: as §3
# [24] = Negative inotropic activity in guinea pig right atrium assessed as decrease in developed tension; format: functional, tissue-based; settings: Cavia porcellus, Cardiac atrium
compound,measurement,setting,value
COC(=O)C1=C(C)NC(C)=C(C(=O)OC)C1c1ccccc1[N+](=O)[O-] [NIFEDIPINE],Activity,[1],82%
same,Activity,[2],70%
same,pEC50,[3],7.41
same,pIC50,[4],8.24
same,pKi,[4],8.70
same,pIC50,[5],7.07
same,pKi,[5],7.49
same,Activity,[6],85%
same,%max,[7],80%
same,%max,[8],75%
same,Activity,[9],97%
same,pEC50,[10],6.59
same,%max,[11],92%
same,%max,[12],72%
same,pIC50,[13],8.29
same,pKi,[13],8.82
same,pIC50,[14],8.21
same,pKi,[14],8.72
COC(=O)C1=C(C)NC(C)=C(C(=O)OC)C1c1c(-c2cccs2)nc2sccn12,pEC50,[3],5.89
same,Activity,[15],85%
same,Activity,[16],46%
same,Activity,[17],91%
same,pIC50,[5],5.67
same,pKi,[5],6.15
same,%max,[7],< 50%
same,pIC50,[18],6.96
same,%max,[8],50%
same,%max,[12],< 50%
same,Activity,[19],23%
COC(=O)C1=C(C)NC(C)=C(C(=O)OC)C1c1c(-c2c(Cl)csc2Cl)nc2sc(C)cn12,Activity,[20],22%
same,Activity,[21],82%
same,Activity,[22],87%
same,pIC50,[18],5.49
same,Activity,[9],60%
same,pEC50,[10],6.51
same,Activity,[23],31%
same,pEC50,[24],6.14
